High-throughput results: PubChem, several laboratories
Shown are actives, neighbours in structure and some others; about 3.6% of the full set was active somewhere.
BB579 growth dn = chemicals that inhibit yeast BB579 growth in restrictive medium (lifespan-shortening candidates); S. cerevisiae BB579 growth, OD615, 48 h; inhibition, % at 10 µM; hit rate 0.51% among 140,000;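 active = inhibition above a set limit, 3 SD over the mean compound inhibition, cut at about 44% in these data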
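System: Saccharomyces cerevisiae DeaD strain BB579, replicative lifespan model yeast. Buffer or medium: restrictive glucose-based CSMM-D medium. Doses: one dose, 10 µM compound with 0.25% DMSO. Timing: 4 h preincubation and 48 h exposure at 30 °C. Detection: turbidity as optical density at 615 nm. Benchmarks: amphotericin B 10 µg/mL, positive.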
Yeast lifespan up = extends the lifespan of yeast; inhibition of the nicotinamide effect, % at 10 µM; hit rate 0.68% among 130,000; S. cerevisiae growth with nicotinamide, OD615; deaD strain in restrictive glucose medium;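 active = inhibition above a set limit, placed 3 SD over the median of all compounds, cut at about 26% in these data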;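 also: 0% = nicotinamide-treated wells and 100% = cells grown without nicotinamide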
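Assay system: engineered S. cerevisiae DeaD replicative-lifespan strain, galactose-grown log-phase cells; Buffer or medium: CSMM-D glucose medium, restrictive; Probe or stimulus: nicotinamide 1.5 mM; Compound: single dose 10 µM compound, 0.25% DMSO; Schedule: 4 h preincubation then 48 h treatment at 30 °C; Technique: OD615 measurement.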
RAM inhibit = yeast RAM network inhibition. S. cerevisiae dse1pr::URA3 reporter, 5-FOA growth OD615, 2 d; analog-sensitive cbk1-as2 kinase mutant strain. inhibition, % at 50 µM. hit rate 1.8% among 190,000. AID 868;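 active = inhibition above a set limit, 3 SD over mean compound inhibition, cut at about 8.4% in these data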;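 also: 0% = DMSO-only wells with no growth and 100% = 10 µM 1-NA-PP1 full growth; inhibition rescues growth on 5-FOA so higher OD means more RAM inhibition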
Phagocytosis inh = inhibitors of macrophage phagocytosis; hit rate 0.07% among 110,000; J774A.1 macrophage IgG-bead phagocytosis, imaging; inhibition, % at 5 µM;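 active = inhibition above the mean of the plate negative controls plus 5 SD, cut at about 13% in these data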;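 also: phagocytic index as fraction of beads internalized from green versus red external bead signal; plate controls were DMSO negative control for no effect and cytochalasin-D positive control for full effect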
Measles CPE = protection of cells from measles virus; Measles virus-infected cells, CPE protection, absorbance; protection (pct of control), % at 4 µM; hit rate 1.5% among 140,000; AID 841; in the data active = protection mostly above about 24%, no sharp cut-off; inactive = mostly below about 26%
Active calls of the source: *; [ ] = dose if it differs, or a comment.

Screening O=C(O)CCn1c(SCc2cccc3ccccc23)nc2ccccc21 returned BB579 growth dn -28, Yeast lifespan up -9, RAM inhibit 3, Phagocytosis inh 1 and Measles CPE 29*.
CCCOc1ccc(C(=O)ON=C2CCN(C)CC2)cc1 was read as RAM inhibit 0.
C=CCn1c(C)cc(C(=O)CSc2nnc(-c3cccc(S(=O)(=O)N(CC)CC)c3)o2)c1C was read as BB579 growth dn -32, Yeast lifespan up -12, RAM inhibit 11*, Phagocytosis inh -2 and Measles CPE 16.
For Cc1csc2nc(CSc3ccc(Cl)cc3)cn12 the results were BB579 growth dn 39, Yeast lifespan up -26, RAM inhibit 1, Phagocytosis inh -1 and Measles CPE 9.
For O=C(O)c1cc([N+](=O)[O-])ccc1NCCO the results were BB579 growth dn 0, Yeast lifespan up 0, RAM inhibit 5, Phagocytosis inh -7 and Measles CPE 6.
`Cn1cccc1C(=O)OCC(=O)Nc1ccc2c(c1)OCO2` gave RAM inhibit 0.
COc1ccc(OC)c(NS(=O)(=O)c2cc(OC)ccc2OC)c1 was read as BB579 growth dn -23, Yeast lifespan up -19, RAM inhibit 1, Phagocytosis inh -1 and Measles CPE 8.
`CC/C(=N/Nc1cccc(Cl)c1)c1cnnc(SC)n1` gave BB579 growth dn -51, Yeast lifespan up 3, RAM inhibit 9.0*, Phagocytosis inh -1 and Measles CPE 8.
`O=C(CSc1cn(Cc2cccc(F)c2)c2ccccc12)NCc1ccc(F)cc1` gave BB579 growth dn -16, Yeast lifespan up 6, RAM inhibit 9.9* and Measles CPE 10.
Screening COC(=O)/C(=C1/Oc2cc(C)oc(=O)c2S1)C(F)(F)F returned BB579 growth dn -19, Yeast lifespan up 47*, RAM inhibit 2 and Measles CPE 0.
CC(C)=C1C2C=CC1C(C(=O)Nc1cc(C)ccc1C)C2C(=O)O (stereo not given) was read as BB579 growth dn -29, Yeast lifespan up 2, RAM inhibit 1, Phagocytosis inh -1 and Measles CPE 24.
Screening CCC(C)c1ccc(S(=O)(=O)N2CCN(C(C)CC(=O)O)CC2)cc1 (stereo not given) returned RAM inhibit 3.
N#CC1(Cc2ccccc2)c2ccccc2C=CN1C(=O)c1ccccc1 (stereo not given) was read as BB579 growth dn -15, Yeast lifespan up -5, RAM inhibit 8.7* and Measles CPE 10.
For CCN1C(=O)/C(=C/C=C2/Sc3ccc4ccccc4c3N2CCO)SC1=S the results were BB579 growth dn -32, Yeast lifespan up 0, RAM inhibit 2, Phagocytosis inh 123*[fluoresces] and Measles CPE 7.
CC(C)Nc1nc(NC(C)C)nc(NS(=O)(=O)c2ccc(N)cc2)n1 was read as BB579 growth dn -6, RAM inhibit 1 and Measles CPE 30*.
`CCCCOc1ccc(CSCCNC(=S)Nc2ccccc2)cc1` gave BB579 growth dn -31, Yeast lifespan up 3, RAM inhibit 3, Phagocytosis inh -9 and Measles CPE 3.
O=C(O)C1=C[C@@H](c2ccc(Br)cc2)C[C@@H](OCc2ccc(CO)cc2)O1 was read as RAM inhibit 1.
Screening CCCCCc1nnc(NC(=O)C(=O)OCC)s1 returned BB579 growth dn -47, Yeast lifespan up 39*, RAM inhibit 0 and Measles CPE 4.
`CC(C)(C)[C@@H]1C=C(C(=O)Nc2ccccc2)O[C@H](OCc2ccc(CO)cc2)C1` gave RAM inhibit 8.5*.
Screening Oc1ccc(N=Nc2n[nH]c(-c3ccc(Br)cc3)n2)cc1 returned BB579 growth dn -35, Yeast lifespan up 3, RAM inhibit 8.8*, Phagocytosis inh -6 and Measles CPE 17.
`CCOC(=O)C1=C(O)/C(=C/c2ccc(OCC(=O)O)c(OCC)c2)SC1=Nc1ccccc1` gave RAM inhibit 10*.
Screening O=C(O)c1ccc(CSc2nnnn2C2CCCCC2)cc1 returned BB579 growth dn -3, Yeast lifespan up 0, RAM inhibit 1, Phagocytosis inh 0 and Measles CPE 30*.
Screening CC(=O)N1c2c(ccc3ccccc23)C(C)CC12CCCCC2 (stereo not given) returned BB579 growth dn -2, Yeast lifespan up 13, RAM inhibit 2, Phagocytosis inh 0 and Measles CPE 13.
`Cc1[nH]c2ccc(F)cc2c1CCN(Cc1cccnc1)C(=S)Nc1cccc(F)c1` gave RAM inhibit 0.
`Cc1cc(-c2n[nH]c(=S)n2/N=C/c2cc([N+](=O)[O-])ccc2Cl)n[nH]1` gave BB579 growth dn 96*, Yeast lifespan up 5, RAM inhibit 0, Phagocytosis inh -5 and Measles CPE 20.
CCOC(=O)/C(=N\Nc1cccc(C(F)(F)F)c1)N1CCOCC1 was read as RAM inhibit 2.
Screening CCOc1ccc(S(=O)(=O)N2CCCCC2)c2ccccc12 returned BB579 growth dn -33, Yeast lifespan up -14, RAM inhibit 9.4*, Phagocytosis inh 1 and Measles CPE 15.
For O=S(=O)(c1ccc(F)cc1)N(CCO)CC(O)Cn1c2ccccc2c2ccccc21 (stereo not given) the results were BB579 growth dn 8, Yeast lifespan up -4, RAM inhibit 8.7*, Phagocytosis inh 3 and Measles CPE 21.
For COc1ccc(-n2c(Cc3cccn3C)nnc2SCC(=O)Nc2ccc(Cl)cc2)cc1 the results were BB579 growth dn -27, Yeast lifespan up -9, RAM inhibit 3, Phagocytosis inh 2 and Measles CPE 19.
`Cc1c(C(=O)N2CCCC2)oc2c1-c1[nH]ncc1CC2` gave BB579 growth dn -14, Yeast lifespan up 0, RAM inhibit 2 and Measles CPE 31*.
COc1ccc(Cl)cc1NC(=O)Cn1cccc1 was read as BB579 growth dn -14, Yeast lifespan up -6, RAM inhibit 4, Phagocytosis inh -2 and Measles CPE 34*.
`O=C(COc1ccc(Cl)cc1)NC1=NN(c2ccccc2)C(=O)C1` gave BB579 growth dn 62*, Yeast lifespan up 0, RAM inhibit -1, Phagocytosis inh -1 and Measles CPE 24.
Screening O=C(COC(=O)C1=COCCO1)NC1CCCCCCC1 returned RAM inhibit 1.
For CCOC(=O)C1CCN(S(=O)(=O)c2ccc(-c3nc4ccccc4s3)s2)CC1 the results were BB579 growth dn -34, Yeast lifespan up 2, RAM inhibit 8.4*, Phagocytosis inh 0 and Measles CPE 7.
For CC(=O)C1=C(C)N(CC2CC2)C(=O)N[C@H]1c1ccc(Br)cc1 the results were BB579 growth dn -21, Yeast lifespan up 0, RAM inhibit 2 and Measles CPE 4.
`O=C(Nc1cccc(S(=O)(=O)NC2=NCCCCC2)c1)c1cc(-c2ccccc2Cl)nc2ccccc12` gave BB579 growth dn -49, Yeast lifespan up 0, RAM inhibit 11*, Phagocytosis inh -10 and Measles CPE 1.
